Hits are enriched below; roughly 1.8% of the tested compounds scored in any of these assays.
NPY1 pot ag: human NPY-Y1 potentiation or agonism, primary screen; NPY-Y1 expressing cells, potentiator/agonist activation; activation, % at 3.6 µM; 220,000 tested, 0.37% active; AID 1304; in the data active = activation above about 33%, passing the limit was not always enough;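 note: cells stimulated with NPY at EC10 then isoproterenol at EC100; 0% = low agonist plus stimulus and 100% = saturating agonist plus stimulus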
NPY2 pot ag: potentiates or activates human NPY-Y2 receptor | 220,000 tested, 0.45% active | cells expressing NPY-Y2, potentiator/agonist read-out | AID 1359 | P49146 | activation, % at 3.6 µM; in the data active = activation above about 27%;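 note: cells stimulated with NPY near EC25 plus isoproterenol at EC100; 0% = vehicle plus submaximal agonist and 100% = vehicle plus saturating agonist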
Target sequence (P49146 whole entry, looked up): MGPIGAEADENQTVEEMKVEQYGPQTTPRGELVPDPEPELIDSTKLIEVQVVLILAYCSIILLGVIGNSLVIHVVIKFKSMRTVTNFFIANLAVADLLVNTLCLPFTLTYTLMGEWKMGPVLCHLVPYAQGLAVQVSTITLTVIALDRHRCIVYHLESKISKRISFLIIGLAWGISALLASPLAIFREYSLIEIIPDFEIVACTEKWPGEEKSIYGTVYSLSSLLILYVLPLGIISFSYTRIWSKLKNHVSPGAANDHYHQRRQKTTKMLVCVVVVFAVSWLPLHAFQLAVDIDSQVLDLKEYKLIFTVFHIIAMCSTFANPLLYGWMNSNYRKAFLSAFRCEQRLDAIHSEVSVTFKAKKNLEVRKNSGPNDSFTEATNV
NPY Y2 blocker: blocks the human neuropeptide Y Y2 receptor | inhibition, % at 2.7 µM | AID 793 | 140,000 tested, 0.99% active | P49146 | NPY-Y2 expressing cells, antagonist mode; in the data active = inhibition above about 17%;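 note: 0% = vehicle with agonist challenge and 100% = reference antagonist with challenge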
NPY Y1 blocker: antagonists of human neuropeptide Y receptor Y1; 200,000 tested, 1% active; HEK293-CNG Y1 cells, membrane potential fluorescence; NPY at EC95, then isoproterenol; AID 1040; inhibition, % at 3.6 µM; P25929;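 active = inhibition above the campaign mean inhibition of all tested compounds plus 3 SD, cut at about 20% in these data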;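 note: 0% = DMSO wells given NPY plus isoproterenol and 100% = isoproterenol alone without NPY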
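Material: HEK293 Y1/CNG channel cell line | Also added: NPY (25 nM), isoproterenol (1 µM), Ro 20-1724 (25 µM) | Compound: One concentration, 3.6 µM, in 0.4% DMSO | Schedule: 3 h dye uptake, 1 h room-temperature compound, 45 min post-isoproterenol | Signal: Membrane-potential fluorescent dye readout | Read-out: % inhibition of NPY effect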
An asterisk follows results filed as active; . = no result shown.

SMILES | NPY1 pot ag | NPY2 pot ag | NPY Y2 blocker | NPY Y1 blocker
COc1ccc2sc(N(CCN(C)C)C(=O)/C=C/c3cccs3)nc2c1 | 42* | 41* | . | 8
Cc1cc(C[n+]2ncsc2N)c2ncccc2c1 | -23 | -36 | . | .
CCOC(=O)Cn1c(=O)oc2cc(S(=O)(=O)NCCc3ccc(C)cc3)ccc21 | -10 | -13 | 13 | 3
COC(=O)c1sc(-c2ccc(Cl)cc2)cc1NC(=O)c1ccccc1C(=O)O | 12 | 2 | . | .
Cc1ccc(-c2nc3ncccc3o2)cc1NC(=O)c1cc2ccccc2o1 | 10 | 20 | 20* | 22*
CN(Cc1ccccc1)C(=O)c1oc(=O)c2ccccc2c1-c1ccccc1 | -2 | -10 | 23* | 31*
OCCC1CN(Cc2ccccc2-c2ccco2)CCN1Cc1ccccc1 (stereo not given) | -7 | -24 | . | 9
Cc1ccc(NCC(O)C(O)C(O)CO)c(N=Nc2ccccc2)c1C (stereo not given) | 99* | 98* | . | .
COc1cccc(/C=C/C(=O)OCC(=O)NCCC2=CCCCC2)c1 | -26 | -18 | . | 13
O=C(c1cc2cc(Br)ccc2s1)N1CCOCC1 | -4 | 8 | . | 0
O=C(Nc1ccc(N2CCCCC2)cc1)c1ccc(F)cc1 | -7 | -1 | 3 | 0
Cc1[nH]c2c(C)cccc2c1CCNC(=O)c1ccc2c(c1[N+](=O)[O-])C(=O)c1ccccc1C2=O | 68* | 59* | -6 | -22
CN(C)/C=C(/C(=O)c1ccccc1Cl)S(=O)(=O)c1ccccc1 | -9 | -17 | 3 | 39*
CC(C)(C)NC(=O)NC(=O)CN1CCN(C(c2ccccc2)c2ccccc2)CC1 | -19 | -4 | . | -4
O=C(O)CCCC(=O)Nc1nc(-c2ccc(F)cc2)cs1 | -13 | -7 | 1 | 4
Cc1ccc(-n2ncc3c(=O)[nH]c(SCC(=O)N4CCOCC4)nc32)cc1 | -9 | 16 | -1 | 3
CC(C)(C)OC(=O)N1CCC[C@H]1c1nnc(SCC(=O)Nc2ccc(Br)cc2)o1 | 19 | -6 | . | .
CC(C)n1c(=O)[nH][nH]c1=S | -12 | 8 | . | .
Cc1cc2c(OCC(O)CN3CCCCC3)cccc2[nH]1 (stereo not given) | 110* | 101* | . | -14
CN1CCC(OC(c2ccccc2)c2ccccc2)CC1 | -15 | -9 | 2 | -1
CCC(=O)N1CCN(c2ccccc2NC(=O)Cc2ccccc2)CC1 | -17 | -17 | 16 | 24*
N#Cc1c(N)nc2c3c(sc(=N)c2c1N)NC(=O)CC3c1c(F)cccc1Cl (stereo not given) | 13 | -3 | 0 | -1
COc1ccc(C(C(=O)NC2CCCC2)N(CC2CCCO2)C(=O)Cc2cccs2)cc1OC (stereo not given) | -2 | 3 | . | 4
Cc1ccc(Nc2c(-c3ccc(N4CCOCC4)cc3)nc3ncccn23)c(C)c1 | 58* | 67* | -5 | -10
COc1ccc(-c2csc(NC(=O)c3ccccc3NS(=O)(=O)c3ccc(F)c(F)c3)n2)cc1 | 70* | 94* | . | 3
SMILES | NPY1 pot ag | NPY2 pot ag | NPY Y2 blocker | NPY Y1 blocker
CCOC(=O)CSc1nc2cc(S(=O)(=O)Nc3ccccc3OC)ccc2o1 | 70* | 45* | -1 | -2
CCNc1c(C(=O)O)ccc2c1C(=O)c1ccccc1C2=O | -12 | -6 | 4 | -2
O=C(Nc1nc2ccccc2s1)C1CCN(S(=O)(=O)c2cc([N+](=O)[O-])ccc2Cl)CC1 | 80* | 82* | . | .
CC(C)(SC(=S)N1CCCCCC1)C(=O)O | -8 | 7 | . | 3
CCOC(=O)N1CCN(S(=O)(=O)c2cc([N+](=O)[O-])c(C)cc2C)CC1 | -15 | -3 | . | 2
COc1ccc(OC)c(CNC(=O)Cc2c(C(=O)O)[nH]c3ccccc23)c1 | 64* | 13 | 4 | -6
O=C1NC(=O)C(CC(=O)N(Cc2ccco2)C2(C(=O)NC3CCCC3)CCCCC2)N1 (stereo not given) | -20 | 9 | 6 | 1
Cc1cc(-c2onc(C)c2C(=O)Nc2ccc(C(F)(F)F)cc2)no1 | 1 | -15 | . | .
COCC(=O)Nc1nc2ccccc2s1 | 108* | 64* | 0 | 1
NNC(=O)c1cc2c(ccc3ccccc32)o1 | 5 | -4 | . | -2
O=C(OCCN1C(=O)c2cccc3c(N4CCOCC4)ccc(c23)C1=O)c1ccccc1Cl | -39 | 10 | 24* | 57*
COC(=O)c1c(NC(=O)c2c(-c3ccccc3Cl)noc2C)sc2c1CCC2 | -25 | -32 | 23* | 37*
O=c1[nH]c(SCc2ccc(F)cc2Cl)nc2ccccc12 | -4 | -3 | . | -2
O=C(c1ccc(F)cc1)N(NC(=O)C(O)(c1ccccc1)c1ccccc1)c1ccccc1 | -56 | -3 | 30* | 49*
Nc1nc(-c2ccccc2)c(N=Nc2cccc3ccccc23)s1 | 111* | 97* | -13 | -29
Cc1cc(N(CCO)CCO)ccc1N=Nc1cc(F)ccc1F | 62* | 69* | . | -17
Cc1ccc2c(c1)C(c1ccc([N+](=O)[O-])cc1)=NNC(c1ccc(Br)cc1)=N2 | -2 | 8 | 17* | 25*
CCCn1c(N)c(NCCN2CCOCC2)c(=O)[nH]c1=O | 4 | 4 | . | 7
Cc1ccc(C)c(OCC(O)CN2CCCCC2C)c1 (stereo not given) | 101* | 80* | 2 | -10
O=C(O)CC1=C(Nc2ccccc2)C(=O)N(c2ccccc2)C1c1ccc(Br)cc1 (stereo not given) | 13 | 9 | . | -1
Cn1c(/C=N/Nc2nc3ccccc3[nH]2)nc2ccccc21 | 1 | 2 | . | 1
O=C(NC1CCCCCC1)c1cc(S(=O)(=O)N2CCCCC2)ccc1N1CCOCC1 | -1 | -2 | . | 21*
OCCN1CCN(c2nc(NCc3ccco3)c3ccccc3n2)CC1 | -40 | -19 | 7 | 12
COc1cc(-c2csc(N3CCOCC3)n2)cc(OC)c1OC | 2 | 19 | 0 | -1
Cc1ccc(CNC(=O)/C=C/c2ccccc2Cl)cc1 | -25 | -14 | 12 | 31*
SMILES | NPY1 pot ag | NPY2 pot ag | NPY Y2 blocker | NPY Y1 blocker
COC(=O)c1cc2c(ccn2-c2ccc(F)cc2)n1Cc1cccc(OC)c1 | 7 | 17 | 6 | 1
CC(=O)N1CCN(c2ccc(NC(=O)c3ccc(N4CCCC4)c([N+](=O)[O-])c3)cc2Cl)CC1 | -9 | -18 | 1 | 0
C=CCn1c(SCc2c(C)noc2C)nc2ccccc2c1=O | -61 | -30 | 29* | 64*
CC(C)OP(=O)(OC(C)C)/C(C=O)=N\Nc1ccc([N+](=O)[O-])cc1 | 51* | 53* | . | .
O=C(N1CCN(c2ccc(F)cc2)CC1)C12CC3CC(CC(C3)C1)C2 | 11 | -17 | 3 | 15
CC1=C/C(=N\OS(=O)(=O)c2ccccc2)C(C)=CC1=O | 54* | 57* | 2 | -8
O=[N+]([O-])c1cc(Cl)ccc1N1CCN(c2cccc(C(F)(F)F)c2)CC1 | 6 | -6 | 21* | 20*
COc1ccccc1CN1CN(S(=O)(=O)c2ccccc2)c2nc3ccccc3nc21 | -13 | -9 | . | .
COc1ccc(Cn2c(SCc3cc(C)ccc3C)nc3cc(OC)c(OC)cc3c2=N)cc1 | -34 | 13 | 55* | 47*
